# Compound activity deposited in PubChem BioAssay by The Scripps Research Institute Molecular Screening Center.
# TCR CD3 inh: inhibitors of human TCR-CD3 interaction, primary screen, biochemical, fluorescence, TAMRA-labeled TCR probe; AID 651800, 2012; 360,000 tested, 0.37% active; inhibition, % at 9.4 µM; T-cell receptor (TCR); in the data active = inhibition above about 19%;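 note: recombinant mutant TCR 2C K166C tagged with TAMRA read by polarization; 0% = receptor in buffer alone and 100% = receptor with positive control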
# SIAE inh: human SIAE inhibitors, primary screen, biochemical, fluorescence polarization, FP-Rh probe, 1536-well HTS; inhibition, % at 9.66 µM; 370,000 tested, 0.69% active; Sialate O-acetylesterase (Homo sapiens), Q9HAT2; SIAE FP-Rh probe binding; AID 1053197, 2014;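 active = inhibition above a cutoff: mean of compounds within the control limits plus 3 SD of those, cut at about 17% in these data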;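 note: 0% = plate median of compound wells and 100% = probe without SIAE protein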
# Target sequence (Q9HAT2 whole entry, looked up): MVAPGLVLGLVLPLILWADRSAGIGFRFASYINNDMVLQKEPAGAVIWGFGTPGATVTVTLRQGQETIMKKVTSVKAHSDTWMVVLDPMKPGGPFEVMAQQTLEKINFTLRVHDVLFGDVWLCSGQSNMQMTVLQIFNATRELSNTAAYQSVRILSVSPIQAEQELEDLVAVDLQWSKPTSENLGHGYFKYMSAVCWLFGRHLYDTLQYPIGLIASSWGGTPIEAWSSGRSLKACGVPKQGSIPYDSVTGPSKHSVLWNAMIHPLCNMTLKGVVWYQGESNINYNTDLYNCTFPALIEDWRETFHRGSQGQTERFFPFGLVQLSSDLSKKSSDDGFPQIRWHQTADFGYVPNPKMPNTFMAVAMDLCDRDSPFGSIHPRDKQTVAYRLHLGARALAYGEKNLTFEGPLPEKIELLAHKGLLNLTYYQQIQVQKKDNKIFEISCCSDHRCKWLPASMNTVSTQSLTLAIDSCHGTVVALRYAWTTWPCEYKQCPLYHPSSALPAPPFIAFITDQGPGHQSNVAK
# HTRA1 inhibitor: HTRA1 serine protease inhibitors, primary screen, biochemical, fluorescence polarization, HTS; Q92743; recombinant HTRA1, FP-rhodamine activity-based probe; inhibition, % at 5.96 µM; 340,000 tested, 0.5% active; in the data active = inhibition above about 36%;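 note: 0% = enzyme with DMSO and 100% = wells lacking enzyme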
# PRMT1 FP inh: PRMT1 methyltransferase inhibitors, primary screen, biochemical, fluorescence polarization. recombinant PRMT1, activity-based probe fluorescence polarization. Protein arginine N-methyltransferase 1 (Homo sapiens), Q99873. 370,000 tested, 1.3% active. inhibition, % at 2.79 µM;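 active = inhibition above about 21% made by adding two undisclosed values, limit read from the data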
# mABHD4 FP: ABHD4 inhibitors, primary screen, biochemical, fluorescence polarization, mouse | (Lyso)-N-acylphosphatidylethanolamine lipase (Mus musculus), Q8VD66 | purified mABHD4, FP-Rh probe fluorescence polarization | inhibition, % at 8.92 µM | 370,000 tested, 0.54% active;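 active = inhibition exceeding the mean over every tested compound plus 3 SD, cut at about 30% in these data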;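 note: 0% = plate median of compound wells and 100% = S159A mutant with DMSO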
#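 Doses – 8.92 µM, single dose · Material – wild-type mouse ABHD4 protein · Replication – single well per compound (singlicate) · Measure – percent inhibition of probe binding, normalized to plate controls · Schedule – 45 min compound pre-incubation plus 60 min probe step, 25 °C · Detection – fluorescence polarization with parallel and perpendicular emission, 525/598 nm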
# PRMT1 inh conf: PRMT1 methyltransferase inhibitors, confirmation, biochemical, fluorescence polarization, triplicate; 3,300 tested, 42% active; shares compounds with PRMT1 FP inh; recombinant His-PRMT1, activity-based probe fluorescence polarization; inhibition, % at 2.79 µM;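 active = mean inhibition across replicates above the hit cutoff derived for the earlier primary screen, cut at about 22% in these data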
# Active calls of the source: *; nt = not tested or not shown. Compounds with a hit are over-represented: about 2.6% of the library has one in this group of screens.
SMILES,TCR CD3 inh,SIAE inh,HTRA1 inhibitor,PRMT1 FP inh,mABHD4 FP,PRMT1 inh conf
COc1cc(C2CC(=O)N3CN(c4ccccc4C)CSC3=C2C#N)cc(OC)c1OC (stereo unspecified),0,-8,nt,38*,8,46*
CCOC(=O)C1CSCCS(=O)(=O)N1Cc1ccccc1F (stereo unspecified),2,1,nt,1,1,nt
CC(=O)c1ccc(N=Nc2ccc(C)cc2)cc1,2,1,12,-1,2,nt
O=[N+]([O-])c1cc(Cl)cc(/C=N\Nc2ccccn2)c1O,0,16,31,-1,21,nt
CC(=O)Oc1cccc(N2C(=O)C3C4C=CC(C4=C(C)C)C3C2=O)c1 (stereo unspecified),5,-6,3,64*,0,14
CC(C)=CCC/C(C)=C/CN1C(=O)N(c2ccc(F)cc2)[C@H]2C[C@@H](c3ccccc3)[C@@H](C)[C@@H](C(=O)N3CCOCC3)C[C@H]21,-4,-2,nt,1,-2,nt
Cc1ccc(-c2cc(C(=O)Nc3nccs3)c3ccccc3n2)o1,-6,3,-20,36*,3,12
Cc1[nH]c2ccc(-c3n[nH]c(=S)n3-c3ccc(Br)cc3)cc2c1C,6,-2,-7,26*,-3,10
O=C1CSC(=S)N1/N=C/c1ccc2c(c1)OCCO2,-5,-4,3,27*,-4,10
Cc1cc(NC(=O)CSc2nnc(COc3ccccc3)n2Cc2ccco2)no1,5,-4,-3,-2,5,nt
O=CN1N=C(c2ccccc2)CC1c1ccc(Cl)cc1 (stereo unspecified),1,-1,1,-2,-3,nt
Cc1ccc(/C=C2/NC(=O)N(Cc3ccccc3F)C2=O)o1,-3,9,5,83*,3,10
CCOC(=O)c1[nH]c2ccccc2c1NC(C)=O,-4,0,0,4,2,nt
Cc1cccc2cc(C(c3nnnn3Cc3ccccc3)N3CCCc4ccccc43)c(=O)[nH]c12 (stereo unspecified),3,9,0,26*,5,-3
O=C(CSc1cn[nH]n1)Nc1cccc(C(=O)O)c1,0,4,4,72*,1,90*
COc1ccccc1OCC(=O)Nc1nc(C)c(C)s1,2,-2,-5,4,2,nt
CC(Sc1nc2cc([N+](=O)[O-])ccc2n1-c1ccc(F)cc1)C(=O)NCc1ccc2c(c1)OCO2 (stereo unspecified),5,7,-10,10,8,nt
O=C(c1ccco1)N1CCN(C(=O)c2cc(-c3ccncc3)nc3ccc(Br)cc23)CC1,0,-12,1,7,-10,nt
Cc1nc2sc(C(c3ccco3)N3CCN(c4ccc(F)cc4)CC3)c(O)n2n1 (stereo unspecified),-8,12,-1,25*,-7,-3
COc1cc(CNc2ccc3[nH]c(=O)[nH]c3c2)ccc1OCc1ccccc1F,-6,3,10,29*,10,10
CCn1cc(CN2CCCC(C(=O)Nc3cccc(-c4cc5ccccc5[nH]4)c3)C2)cn1 (stereo unspecified),-4,2,2,0,9,nt
C=CCCC(=O)N1C[C@H]2CON(C)[C@H]2C[C@H]1c1cccc(Br)c1,-1,-1,1,-2,-1,nt
CC(C)OC(=O)CSc1nnc(-c2ccc(C(C)(C)C)cc2)n1N,0,0,8,53*,6,60*
O=C(NC1CCCCC1)c1cc(-c2ccccc2O)on1,-2,0,4,3,-2,nt
Cc1ccc(N2C(=O)C3C4C=CC(CNC(=S)Nc5cccc(Cl)c5)(O4)C3C2=O)cc1 (stereo unspecified),-2,2,-38,90*,-9,53*
SMILES,TCR CD3 inh,SIAE inh,HTRA1 inhibitor,PRMT1 FP inh,mABHD4 FP,PRMT1 inh conf
CCn1c2ccccc2c2cc(NC(=O)CSc3nnc(-c4ccccc4)n3Cc3ccco3)ccc21,nt,12,nt,80*,17,65*
COc1cc(NC(=S)N2CCN(C(=O)c3ccco3)CC2)c(OC)cc1Cl,13,1,-1,6,-1,nt
Cc1nc2sc(C(c3ccco3)N3CCc4ccccc4C3)c(O)n2n1 (stereo unspecified),11,-1,1,45*,22,15
CCCOC(=O)C1=C(C)N(C)C(=O)NC1c1cc2c(cc1[N+](=O)[O-])OCO2 (stereo unspecified),4,12,7,27*,13,22*
COc1ccc(CCN2C(=O)CC(NC34CC5CC(CC(C5)C3)C4)C2=O)cc1OC (stereo unspecified),-6,-5,-1,67*,3,2
O=C(CN1C(=O)CC(c2ccco2)Sc2ccccc21)Nc1ccccc1F (stereo unspecified),-3,7,-10,58*,3,19
O=C1/C(=C/c2ccccn2)SC(=S)N1Nc1ncc(C(F)(F)F)cc1Cl,1,3,-7,34*,1,19
C=CCn1cccc(C(=O)Nc2ccc(Cl)cc2)c1=O,8,1,-9,-4,-7,nt
N#CCc1c(C#N)c(N)nc(N2CCOCC2)c1C#N,0,-2,8,38*,-3,-2
O=C(N/N=C/c1ccc(O)c(O)c1)c1cccc(S(=O)(=O)N2CCCCC2)c1,4,17,35,0,21,nt
CCN(CCO)C(=O)c1ccc2oc(Cc3ccc(Cl)cc3)nc2c1,-8,4,1,-1,-2,nt
CCN(CC)CCSC(=O)C(c1ccccc1)c1ccccc1,3,7,nt,76*,0,40*
CC(=O)n1cc(C2CC(=O)OC3=C2CC(=O)C(C)(C)C3)c2ccccc21 (stereo unspecified),4,-2,-1,1,-1,nt
O=C(O)Cn1cc(C(=S)N2CCOCC2)c2ccccc21,-6,0,3,17,-4,nt
O=C(Nc1ccc2c(c1)OCO2)c1ccc2sc([C@H]3C[C@H](O)[C@@H](CO)O3)nc2c1,-1,-6,nt,1,2,nt
Cc1cc(Br)cn2c(Cc3ccccc3)c(-c3cccc(Cl)c3)nc12,4,-12,nt,9,-35,nt
CN1CCc2c(sc(/N=C/c3ccco3)c2C(N)=O)C1,0,-12,-5,25*,-1,6
CC(C)N(C)c1ncnc2c1ncn2[C@H]1CN(Cc2ccc(-c3ccccc3)cc2)C[C@@H](CO)O1,-7,-10,nt,-4,-14,nt
Cc1ccc(NS(=O)(=O)c2ccc3c(c2)n(C)c(=O)n3C)cc1C,-12,-5,-4,25*,-13,8
CCOc1ccccc1NC(=O)CCS(=O)(=O)c1ccc(Br)cc1,1,5,0,-1,-2,nt
O=C(Nc1ncccc1O)c1cccc(S(=O)(=O)NCc2ccccc2)c1,0,0,-2,1,-1,nt
COCc1[nH]nc2c1C(c1ccc(F)cc1)N(c1ccccc1)C2=O (stereo unspecified),-6,3,nt,-3,-4,nt
O=C(N/N=C/C=C/c1ccco1)c1ccncc1,11,14,10,3,7,nt
Cc1cccc(N2C(=O)CC(N3CCC(c4nc5ccccc5[nH]4)CC3)C2=O)c1 (stereo unspecified),4,-2,-1,47*,4,3
C[C@@H]1ON(C)[C@H]2C[C@H]3c4[nH]c5cccc(-c6ccccc6)c5c4CCN3C[C@@H]12,-5,-3,nt,0,-2,nt
CN(CC(=O)Nc1ccccc1Cl)C(=O)COC(=O)CSc1ccc(F)cc1,-3,-2,3,-5,-3,nt
